Test results as given in ChEMBL document CHEMBL1154054, “Novel 4-(morpholin-4-yl)-N'-(arylidene)benzohydrazides: synthesis, antimycobacterial activity and QSAR investigations” (Eur J Med Chem, 2009).

Tests used:
Format in all cases: functional
[1] = system: Mycobacterium tuberculosis; assay: Antimycobacterial activity against multidrug resistant Mycobacterium tuberculosis at 0.05 ug/ml after 72 hrs by LRP assay
In short: (§1)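 Luciferase reporter phage assay on M. tuberculosis (H37Rv, or clinical isolates resistant to S, H, R and E). Each sample had two drug-free controls and four drug concentrations, incubated 72 h at 37 °C. High-titer phAE129 phage plus 0.1 M CaCl₂ was added, then 4 h at 37 °C. Equal volume D-luciferin (0.3 mM, pH 4.5 citrate) was added; RLU integrated 10 s, duplicate mean; % RLU reduction vs control.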

[2] = system: Mycobacterium tuberculosis; assay: Antimycobacterial activity against multidrug resistant Mycobacterium tuberculosis at 0.5 ug/ml after 72 hrs by LRP assay; in short: as §1
[3] = system: Mycobacterium tuberculosis; assay: Antimycobacterial activity against multidrug resistant Mycobacterium tuberculosis at 5 ug/ml after 72 hrs by LRP assay; in short: as §1
[4] = system: Mycobacterium tuberculosis; assay: Antimycobacterial activity against multidrug resistant Mycobacterium tuberculosis at 10 ug/ml after 72 hrs by LRP assay; in short: as §1

| SMILES | Activity [1] [%] | Activity [2] [%] | Activity [3] [%] | Activity [4] [%] |
| --- | --- | --- | --- | --- |
| COc1ccc(/C=N/NC(=O)c2ccc(N3CCOCC3)cc2)cc1 | 56.53 | 82.97 | 89.33 | 90.36 |
| O=C(N/N=C/c1cccc([N+](=O)[O-])c1)c1ccc(N2CCOCC2)cc1 | 29.92 | 87.17 | 90.07 | 88.86 |
| O=C(N/N=C/c1ccc(Cl)cc1)c1ccc(N2CCOCC2)cc1 | 67.15 | 89.91 | 91.19 | 94.29 |
| O=C(N/N=C/c1ccc(O)cc1)c1ccc(N2CCOCC2)cc1 | 43.92 | 73.58 | 88.08 | 88.45 |
| O=C(N/N=C/c1ccc(F)cc1)c1ccc(N2CCOCC2)cc1 | 83.22 | 86.33 | 93.28 | 95.09 |
| O=C(N/N=C1\C=CCO1)c1ccc(N2CCOCC2)cc1 | 58.54 | 86.92 | 92.52 | 93.72 |
| COc1cc(/C=N/NC(=O)c2ccc(N3CCOCC3)cc2)cc(OC)c1OC | 35.83 | 96.88 | 90.29 | 90.24 |
| Cc1ccc(/C=N/NC(=O)c2ccc(N3CCOCC3)cc2)cc1 | 48.49 | 87.24 | 90.83 | 91.37 |
| O=C(N/N=C\C=C\c1ccccc1)c1ccc(N2CCOCC2)cc1 | 55.7 | 85.67 | 91.61 | 92.1 |
| NNC(=O)c1ccncc1 [ISONIAZID] | 84.37 | 89.6 | 95.85 | 94.7 |
| CN(C)c1ccc(/C=N/NC(=O)c2ccc(N3CCOCC3)cc2)cc1 | 48.14 | 90.72 | 93.18 | 95.02 |
